Measurements from ChEMBL document CHEMBL1141135, “A positron emission tomography radioligand for the in vivo labeling of metabotropic glutamate 1 receptor: (3-ethyl-2-[11C]methyl-6-quinolinyl)(cis- 4-methoxycyclohexyl)methanone” (J Med Chem, 2005).

Experiments:
[1] = molecular target: Metabotropic glutamate receptor 5 (Rattus norvegicus, UniProt P31424); experiment: In vitro affinity for cloned rat metabotropic glutamate 5 receptors stably expressed on CHO cells determined in radioligand binding assay; type: cell-based
[2] = molecular target: Metabotropic glutamate receptor 1 (Rattus norvegicus, UniProt P23385); experiment: In vitro affinity for cloned rat metabotropic glutamate 1 receptors stably expressed on CHO cells determined using [3H]-R214127 as radioligand; type: cell-based
[3] = Uptake in rat striatum 60 minutes after administration of the radiolabeled [11C]-compound; type: ADME, tissue-based; conditions: in vivo, 1 h
Procedure, shortened: (§1)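 Male Sprague-Dawley rats received the [11C] radioligand iv and were sacrificed at 10, 30 or 60 min. Brain regions were dissected and radioactivity counted. Uptake is expressed as %ID/g, mean ± SD, n = 3 animals per group.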

[4] = Uptake in rat cerebellum 10 minutes after administration of the radiolabeled [11C]-compound; type: ADME, tissue-based; conditions: in vivo; procedure, shortened: as §1
[5] = Uptake in rat cerebellum 30 minutes after administration of the radiolabeled [11C]-compound; type: ADME, tissue-based; conditions: in vivo, 0.5 h; procedure, shortened: as §1
[6] = Uptake in rat cerebellum 60 minutes after administration of the radiolabeled [11C]-compound; type: ADME, tissue-based; conditions: in vivo, 1 h; procedure, shortened: as §1
[7] = Uptake in rat hippocampus 10 minutes after administration of the radiolabeled [11C]-compound; type: ADME, tissue-based; conditions: in vivo; procedure, shortened: as §1
[8] = Uptake in rat hippocampus 30 minutes after administration of the radiolabeled [11C]-compound; type: ADME, tissue-based; conditions: in vivo, 0.5 h; procedure, shortened: as §1
[9] = Uptake in rat hippocampus 60 minutes after administration of the radiolabeled [11C]-compound; type: ADME, tissue-based; conditions: in vivo, 1 h; procedure, shortened: as §1
[10] = Uptake in rat frontal cortex 10 minutes after administration of the radiolabeled [11C]-compound; type: ADME, tissue-based; conditions: in vivo; procedure, shortened: as §1
[11] = Uptake in rat frontal cortex 30 minutes after administration of the radiolabeled [11C]-compound; type: ADME, tissue-based; conditions: in vivo, 0.5 h; procedure, shortened: as §1
[12] = Uptake in rat frontal cortex 60 minutes after administration of the radiolabeled [11C]-compound; type: ADME, tissue-based; conditions: in vivo, 1 h; procedure, shortened: as §1
[13] = Uptake in rat blood 10 minutes after administration of the radiolabeled [11C]-compound; type: ADME, tissue-based
[14] = Uptake in rat blood 30 minutes after administration of the radiolabeled [11C]-compound; type: ADME, tissue-based; conditions: 0.5 h
[15] = Uptake in rat blood 60 minutes after administration of the radiolabeled [11C]-compound; type: ADME, tissue-based; conditions: 1 h
[16] = Uptake in rat medulla 10 minutes after administration of the radiolabeled [11C]-compound; type: ADME, tissue-based, Medulla of organ; conditions: in vivo; procedure, shortened: as §1
[17] = Uptake in rat medulla 30 minutes after administration of the radiolabeled [11C]-compound; type: ADME, tissue-based, Medulla of organ; conditions: in vivo, 0.5 h; procedure, shortened: as §1
[18] = Uptake in rat medulla 60 minutes after administration of the radiolabeled [11C]-compound; type: ADME, tissue-based, Medulla of organ; conditions: in vivo, 1 h; procedure, shortened: as §1
[19] = Uptake in rat striatum 10 minutes after administration of the radiolabeled [11C]-compound; type: ADME, tissue-based; conditions: in vivo; procedure, shortened: as §1
[20] = Uptake in rat striatum 30 minutes after administration of the radiolabeled [11C]-compound; type: ADME, tissue-based; conditions: in vivo, 0.5 h; procedure, shortened: as §1

Metabotropic glutamate receptor 1, sequence (P23385 whole entry): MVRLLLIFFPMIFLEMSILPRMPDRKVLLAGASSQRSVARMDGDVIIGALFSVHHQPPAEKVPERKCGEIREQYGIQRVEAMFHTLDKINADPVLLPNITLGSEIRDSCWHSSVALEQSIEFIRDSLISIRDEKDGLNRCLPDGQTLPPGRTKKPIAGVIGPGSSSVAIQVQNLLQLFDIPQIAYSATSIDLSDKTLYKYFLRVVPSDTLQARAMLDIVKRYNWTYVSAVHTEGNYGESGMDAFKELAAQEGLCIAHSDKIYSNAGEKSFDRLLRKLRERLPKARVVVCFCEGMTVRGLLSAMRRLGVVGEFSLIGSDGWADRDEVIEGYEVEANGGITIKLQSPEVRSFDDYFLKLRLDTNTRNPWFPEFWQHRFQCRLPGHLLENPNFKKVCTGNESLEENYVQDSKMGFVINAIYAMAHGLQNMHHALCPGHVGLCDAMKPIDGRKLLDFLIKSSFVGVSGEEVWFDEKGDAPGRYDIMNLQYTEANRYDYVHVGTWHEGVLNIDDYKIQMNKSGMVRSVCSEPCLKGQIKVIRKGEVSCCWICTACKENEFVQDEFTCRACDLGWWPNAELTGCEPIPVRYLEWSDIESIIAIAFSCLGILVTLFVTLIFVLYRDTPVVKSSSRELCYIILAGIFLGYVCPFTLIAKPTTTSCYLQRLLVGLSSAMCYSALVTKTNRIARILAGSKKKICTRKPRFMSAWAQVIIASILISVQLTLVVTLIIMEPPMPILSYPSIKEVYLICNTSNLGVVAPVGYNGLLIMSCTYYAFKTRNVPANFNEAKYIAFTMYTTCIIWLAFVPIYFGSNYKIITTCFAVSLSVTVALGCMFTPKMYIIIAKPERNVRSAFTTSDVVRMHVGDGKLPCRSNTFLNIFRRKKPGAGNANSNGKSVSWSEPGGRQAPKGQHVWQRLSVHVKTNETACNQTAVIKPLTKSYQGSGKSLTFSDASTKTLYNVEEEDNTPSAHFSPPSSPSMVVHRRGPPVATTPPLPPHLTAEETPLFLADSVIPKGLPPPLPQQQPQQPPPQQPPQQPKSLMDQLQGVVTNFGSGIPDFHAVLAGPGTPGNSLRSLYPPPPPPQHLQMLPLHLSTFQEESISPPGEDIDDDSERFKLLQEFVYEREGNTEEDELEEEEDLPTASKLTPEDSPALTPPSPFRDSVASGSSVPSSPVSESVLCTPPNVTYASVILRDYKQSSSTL
Metabotropic glutamate receptor 5, sequence (P31424 whole entry): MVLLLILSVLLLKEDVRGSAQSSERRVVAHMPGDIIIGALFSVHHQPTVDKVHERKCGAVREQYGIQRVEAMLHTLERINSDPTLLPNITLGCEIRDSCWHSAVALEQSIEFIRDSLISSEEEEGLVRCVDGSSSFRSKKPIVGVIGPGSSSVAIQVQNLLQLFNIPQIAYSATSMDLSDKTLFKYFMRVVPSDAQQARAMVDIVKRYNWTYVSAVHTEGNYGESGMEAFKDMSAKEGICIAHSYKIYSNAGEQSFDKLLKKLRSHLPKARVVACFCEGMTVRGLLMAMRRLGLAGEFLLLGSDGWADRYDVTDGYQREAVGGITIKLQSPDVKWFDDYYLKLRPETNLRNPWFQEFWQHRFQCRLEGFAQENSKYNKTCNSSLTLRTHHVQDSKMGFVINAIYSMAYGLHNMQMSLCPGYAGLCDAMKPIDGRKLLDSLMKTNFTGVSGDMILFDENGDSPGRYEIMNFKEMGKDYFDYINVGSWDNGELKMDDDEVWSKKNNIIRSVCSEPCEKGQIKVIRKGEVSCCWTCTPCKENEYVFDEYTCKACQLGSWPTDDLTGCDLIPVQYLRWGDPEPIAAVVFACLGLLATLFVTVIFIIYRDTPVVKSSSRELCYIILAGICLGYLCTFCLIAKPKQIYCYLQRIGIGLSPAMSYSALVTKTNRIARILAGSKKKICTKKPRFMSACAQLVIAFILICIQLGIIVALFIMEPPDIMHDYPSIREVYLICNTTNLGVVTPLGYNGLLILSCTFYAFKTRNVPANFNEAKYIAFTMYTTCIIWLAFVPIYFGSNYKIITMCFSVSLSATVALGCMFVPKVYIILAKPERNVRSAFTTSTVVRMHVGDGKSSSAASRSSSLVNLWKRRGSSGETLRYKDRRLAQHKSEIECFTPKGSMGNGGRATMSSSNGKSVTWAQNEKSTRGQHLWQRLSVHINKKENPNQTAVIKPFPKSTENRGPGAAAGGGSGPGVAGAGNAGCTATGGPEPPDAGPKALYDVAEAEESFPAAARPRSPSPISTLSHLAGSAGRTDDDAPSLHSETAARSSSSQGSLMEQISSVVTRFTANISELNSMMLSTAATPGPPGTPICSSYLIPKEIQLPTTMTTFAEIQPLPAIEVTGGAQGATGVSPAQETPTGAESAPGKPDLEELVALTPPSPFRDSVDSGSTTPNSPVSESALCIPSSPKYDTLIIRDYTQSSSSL

- Ki [1]: 2.37 µM
- Ki [2]: 0.00087 µM
- ID/g [3]: 0.1%
- ID/g [4]: 1.24%
- ID/g [5]: 0.61%
- ID/g [6]: 0.27%
- ID/g [7]: 0.58%
- ID/g [8]: 0.17%
- ID/g [9]: 0.1%
- ID/g [10]: 0.52%
- ID/g [11]: 0.13%
- ID/g [12]: 0.07%
- ID/g [13]: 0.42%
- ID/g [14]: 0.26%
- ID/g [15]: 0.2%
- ID/g [16]: 0.47%
- ID/g [17]: 0.13%
- ID/g [18]: 0.07%
- ID/g [19]: 0.73%
- ID/g [20]: 0.17%
Structure (SMILES): CCc1cc2cc(C(=O)[C@H]3CC[C@@H](OC)CC3)ccc2nc1C
